# From PubChem
# Compounds with a hit are over-represented: about 2.5% of the library has one in this group of screens.
# SIRT5 inh = SIRT5 desuccinylase inhibitors, primary screen, biochemical, fluorescence imaging, single point, set 5. 330,000 compounds, 1.1% hits. NAD-dependent protein deacylase sirtuin-5, mitochondrial (Homo sapiens), Q9NXA8. Purified SirT5, succinyl-peptide AMC, trypsin-coupled fluorescence. inhibition, % at 15 µM; in the data active = inhibition above about 15%
# Target sequence (Q9NXA8 whole entry, looked up): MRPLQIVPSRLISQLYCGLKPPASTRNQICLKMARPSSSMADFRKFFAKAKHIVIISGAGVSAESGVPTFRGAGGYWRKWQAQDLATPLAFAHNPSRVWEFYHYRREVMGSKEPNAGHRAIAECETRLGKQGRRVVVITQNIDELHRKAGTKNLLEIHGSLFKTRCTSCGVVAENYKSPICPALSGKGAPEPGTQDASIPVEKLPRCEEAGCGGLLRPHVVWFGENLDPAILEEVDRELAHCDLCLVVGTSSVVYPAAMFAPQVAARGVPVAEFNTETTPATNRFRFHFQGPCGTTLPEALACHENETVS
# miR-122 sensor = miR-122 Renilla sensor signal increase in Huh7, primary screen, miR-122 inhibitor project, cell-based, single point, plate reader; 340,000 compounds, 0.3% hits; activation (reporter increase), % at 12.5 µM; Huh7 miR-122 Renilla luciferase sensor, 48 h; neutral wells = 0, positive control = 100;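 active = mean replicate activation score at least 90 and every replicate individually at or above 90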;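 note: higher luciferase means less miR-122 activity so hits act as miR-122 inhibitors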
# E-sel inducer = E-selectin induction in HUVECs, primary screen, imaging, HUVEC, immunofluorescence imaging, single point; P16581; normalized: neutral wells 0, TNF-alpha wells 100; activation, % at 7.58 µM; 260,000 compounds, 0.37% hits;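 active = mean E-selectin-positive cell signal at least 10% of the positive control, reached in at least 60% of replicates, without over 20% cell loss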
#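 Assay system: HUVEC primary endothelial cells. Input: 3,000 HUVEC seeded per well. Doses: one compound dose added by pin transfer. Read-out basis: % PE-positive cells. Benchmarks: TNF-alpha high, DMSO low. Detection: immunofluorescence imaging. Buffer or medium: EGM-2, gelatin.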
# FGF22 binding-1 = binders of human FGF22 protein, primary screen, FGF22 synaptogenesis inhibitor project, biophysical, thermal shift, single point; Fibroblast growth factor 22 (Homo sapiens), Q9HCT0; recombinant FGF22 thermal shift, SYPRO orange fluorescence; percent of sucrose octasulfate shift, DMSO zero; activity (Tm shift, normalised), % at 9.99 µM; 340,000 compounds, 1.5% hits; AID 651658, 2012;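 active = mean Tm shift, scaled 0 neutral to 100 positive control, at about 1.3% or above, every replicate too, limit read from the data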
# Target sequence (Q9HCT0 whole entry, looked up): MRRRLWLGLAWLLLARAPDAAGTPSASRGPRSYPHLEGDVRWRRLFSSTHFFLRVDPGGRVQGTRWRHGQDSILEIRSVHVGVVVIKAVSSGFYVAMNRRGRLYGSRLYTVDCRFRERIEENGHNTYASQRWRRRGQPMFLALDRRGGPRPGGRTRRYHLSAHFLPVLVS
# S100A4 MyoIIA = inhibitors of S100A4-myosin IIA peptide binding, primary screen, biochemical, fluorescence polarization, TAMRA-MyoIIA peptide | 360,000 compounds, 0.14% hits | inhibition, % at 10.7 µM;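 active = mean inhibition of at least 70% across replicates, with every replicate also reaching that level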
# Target sequence (P26447 whole entry, looked up): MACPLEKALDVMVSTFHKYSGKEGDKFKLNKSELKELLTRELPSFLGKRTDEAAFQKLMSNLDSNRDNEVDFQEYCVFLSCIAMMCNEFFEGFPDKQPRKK
#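 Test system: S100A4 monomer protein; Medium: HEPES pH 7.2 with CaCl2, KCl, NaCl, DTT, Triton; Probe or stimulus: TAMRA-labelled myosin IIA heavy-chain peptide probe, 5 nM; Doses: one dose per compound; Times: polarization read 5 min after assay mix addition, stable 5–60 min; Benchmarks: neutral control DMSO, positive control TFP.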
# FGF22 binding-2 = binders of human FGF22 protein, dose response, FGF22 synaptogenesis inhibitor project, biophysical, thermal shift, cherry-pick retest. shares compounds with FGF22 binding-1. recombinant FGF22 thermal shift, SYPRO orange fluorescence. thermal shift activity, °C (ΔTm) at 38 µM. 1,000 compounds, 2% hits. AID 720646, 2013;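 active = fitted rise in melting shift crosses a set limit at or below the top valid dose tested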
# TSA no protein = compound-only thermal shift signal without protein, dose response, artefact control for FGF22 binder project, biochemical, cherry-picked samples, RT-PCR instrument. 1,000 compounds, 2% hits. AC50, µM (doses to about 38 µM). shares compounds with FGF22 binding-1. compound-only SYPRO orange thermal shift counter-screen, no protein. AID 743019, 2013;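 active = rising signal whose fitted curve reaches the 0.54 level within the top valid dose, showing a melting point, actives reach about 13 µM in these data; inactive = the rest, including activity in the opposite direction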; note: value is where the raw curve crosses a fixed level and not half-maximal
# The depositor's hits bear a star; i = inactive; · = not tested or not shown; [ ] = remark or other dose.
SMILES,SIRT5 inh,miR-122 sensor,E-sel inducer,FGF22 binding-1,S100A4 MyoIIA,FGF22 binding-2,TSA no protein
C[C@H]1CN([C@@H](C)CO)C(=O)Cc2cc(NC(=O)c3ccncc3)ccc2O[C@H]1CN(C)Cc1ccc(-c2ccccc2)cc1,4.1,-7.9[16.7 µM],1.4,-0.2,-3.5,·,·
CO[C@@H]1CN(C)C(=O)c2ccc(NC(=O)C3CC3)cc2OC[C@H](C)N(C(=O)CN2CCOCC2)C[C@@H]1C,-0.9,·,0.3,1.4*,10.1,0.023,i
COc1ccc(S(=O)(=O)N(C)C[C@@H]2Oc3c(NS(=O)(=O)c4ccc(C)cc4)cccc3C(=O)N([C@H](C)CO)C[C@@H]2C)cc1,3.0,6.6[16.7 µM],-0.1,1.3*,-4.4,-0.004[42 µM],i
COc1cc(C(=O)OCC(=O)NCC2CCCO2)cc(OC)c1OC (centres undefined),0.8,-4.2,0.2,0.1,3.2,·,·
O=C(CCc1ccc(S(=O)(=O)N2CCOCC2)cc1)Nc1ccccc1F,-5.0,4.5,·,1.5*,3.2,0.135,i
COc1ccc(S(=O)(=O)N(C)C[C@@H]2Oc3ccc(NC(=O)Nc4ccccc4)cc3CC(=O)N([C@H](C)CO)C[C@@H]2C)cc1,4.6,-10.0[16.7 µM],0.2,1.7*,-3.4,0.036[42 µM],i
CCOc1ccc(N2C(=O)C(CC(=O)Nc3ccc(F)cc3)N(Cc3ccccn3)C2=S)cc1 (centres undefined),-4.9,·,-0.6,1.7*,0.6,-0.354,i
O=C(Nc1ccccc1Cl)N1[C@H](CO)[C@@H]2c3ccccc3NC[C@@H]21,-1.2,-23.8[16.7 µM],-0.3,1.6*,-2.8,0.068,i
O=C(Nc1ccc(S(=O)(=O)Nc2ccccn2)cc1)c1cccc([N+](=O)[O-])c1,0.5,5.4,-1.2,35.9*,-2.1,0.108,i
CO[C@@H]1CN(C)C(=O)c2ccc(NC(C)=O)cc2OC[C@@H](C)N(C(=O)Cc2ccccn2)C[C@H]1C,3.2,·,-0.1,1.4*,18.0,0.036[42 µM],i
COC(=O)CN1C(=S)N(c2ccc(Cl)cc2)C(=O)C1CC(=O)Nc1ccc(F)cc1 (centres undefined),-1.1,·,-2.5,1.9*,0.5,-0.156,i
O=C(C[C@@H]1C=C[C@H](NC(=O)c2cccc(F)c2)[C@H](CO)O1)NCc1ccccc1,-1.9,20.1[16.7 µM],0.0,20.2*,6.3,-0.137,i
O=C(NC1=NCCS1)c1ccccc1Cl,2.6,0.7,·,0.1,1.7,·,·
C[C@@H](O)C#Cc1ccc([C@@H]2[C@@H](CO)N3CCCCN(S(=O)(=O)c4ccccc4)C[C@@H]23)cc1,4.4,5.8[16.7 µM],-0.1,0.2,-3.8,·,·
Cc1ccc(NC(=O)Nc2ccc([N+](=O)[O-])cc2)nc1,-1.8,·,·,0.2,-7.5,·,·
Cc1noc(C)c1NC(=O)N[C@@H]1CC[C@H](CC(=O)NCc2ccc(Cl)c(Cl)c2)O[C@@H]1CO,-4.1,-10.5[16.7 µM],-0.3,-0.1,0.2,·,·
CCC(=O)N1[C@@H](CO)[C@@H](c2ccccc2)C12CN(Cc1cccnc1)C2,2.5,·,0.0,-0.1,11.8,·,·
O=C(CNC(=O)Cc1ccccc1)NCc1cccs1,-3.6,-5.8,·,0.0,-5.6,·,·
Cn1c(=O)c2[nH]c(Cc3cccc(O)c3)nc2n(C)c1=O,·,-4.2,1.2,·,0.1,·,·
CO[C@H]1CN(C)C(=O)c2cc(NS(=O)(=O)c3ccc(C)cc3)ccc2OC[C@@H](C)N(C(=O)NC(C)C)C[C@@H]1C,2.0,·,-0.1,1.2*,8.7,-0.021,i
CN(C)CCCN(Cc1cc2cc3c(cc2[nH]c1=O)OCO3)C(=S)Nc1cccc(Cl)c1,-8.1,·,·,0.4,-4.2,·,·
CC(=O)Nc1ccc(S(=O)(=O)NCCc2c[nH]c3ccc(C)cc23)cc1,0.1,15.2,·,1.4*,4.8,0.079,i
COc1ccc(NC(=O)N(C)C[C@@H]2Oc3ccc(NS(=O)(=O)c4ccccc4)cc3C(=O)N([C@H](C)CO)C[C@H]2C)cc1,-0.5,-3.0[16.7 µM],0.0,5.0*,4.4,0.048[42 µM],i
CNC[C@@H]1Oc2c(NS(=O)(=O)c3ccc(OC)cc3)cccc2C(=O)N([C@@H](C)CO)C[C@@H]1C,-2.6,6.6[16.7 µM],·,3.6*,-7.7,0.139,i
C[C@@H]1CN([C@@H](C)CO)C(=O)c2cc(NS(=O)(=O)c3ccc(F)cc3)ccc2O[C@H]1CN(C)S(=O)(=O)c1cccs1,0.2,-5.5[16.7 µM],1.5,0.0,12.5,·,·
SMILES,SIRT5 inh,miR-122 sensor,E-sel inducer,FGF22 binding-1,S100A4 MyoIIA,FGF22 binding-2,TSA no protein
Cc1noc(C)c1NC(=O)N(C)C[C@H]1OCc2ccccc2-c2c(n(C)c3ccccc23)C(=O)N([C@H](C)CO)C[C@@H]1C,4.6,·,0.0,0.5,5.6,·,·
COc1cc(/C=C2/S/C(=N/S(=O)(=O)Cc3ccccc3)NC2=O)c([N+](=O)[O-])cc1OC,1.9,14.0,0.5,1.9*,-9.3,0.108,i
C[C@H](CO)N1C[C@H](C)[C@H](CN(C)Cc2ccncc2)Oc2c(NC(=O)Nc3cccc4ccccc34)cccc2C1=O,6.2,-0.1[16.7 µM],0.1,-1.0,6.9,·,·
O=C(Cc1c[nH]c2ccccc12)N/N=C/c1ccc(F)cc1,·,-3.1,·,·,·,·,·
COc1cccc(NC(=O)CN(C)C(=O)c2ccc(NC3CC3)c([N+](=O)[O-])c2)c1,2.3,-7.8,·,2.6*,-3.6,0.124,i
C[C@@H]1CN([C@H](C)CO)C(=O)c2cc(NC(=O)Cn3cnnn3)ccc2O[C@@H]1CN(C)Cc1ccc2c(c1)OCO2,4.7,-6.8[16.7 µM],-0.8,0.2,-13.4,·,·
CSC1=NCCN1S(=O)(=O)c1ccc2ccccc2c1,-0.2,·,·,0.0,0.0,·,·
COc1cccc(C(C(=O)NC2CCCCC2)N(C(=O)Cc2cccs2)c2ccc(-n3cnnn3)c(OC)c2)c1 (centres undefined),·,-4.2,·,·,·,·,·
COc1ccc(NC(=O)N(C)C[C@@H]2Oc3ccc(NS(=O)(=O)c4cccs4)cc3CC(=O)N([C@H](C)CO)C[C@H]2C)cc1,·,-11.3[16.7 µM],0.0,28.0*,·,-0.011,i
